Screens deposited in PubChem BioAssay by The Scripps Research Institute Molecular Screening Center.
S1P4 antagonist = human S1P4 receptor antagonism; S1P4-expressing cells, antagonist mode, reporter read-out; inhibition, % at 4.98 µM; 220,000 tested, 0.26% active; AID 1510; in the data active = inhibition above about 29%
Target sequence (O95977 whole entry, looked up): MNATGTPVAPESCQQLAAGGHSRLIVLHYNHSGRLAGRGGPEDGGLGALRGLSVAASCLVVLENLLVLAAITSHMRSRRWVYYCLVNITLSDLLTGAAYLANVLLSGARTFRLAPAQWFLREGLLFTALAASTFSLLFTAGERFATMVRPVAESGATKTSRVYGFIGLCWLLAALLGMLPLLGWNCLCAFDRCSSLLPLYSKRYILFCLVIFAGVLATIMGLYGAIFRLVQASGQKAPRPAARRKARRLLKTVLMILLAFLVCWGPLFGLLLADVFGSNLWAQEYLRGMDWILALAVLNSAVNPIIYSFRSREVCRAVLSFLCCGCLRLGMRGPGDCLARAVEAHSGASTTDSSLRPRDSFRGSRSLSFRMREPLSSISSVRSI
NPY-Y1 PAM-ag = potentiators or agonists of human neuropeptide Y receptor Y1 | 220,000 tested, 0.37% active | activation, % at 3.6 µM | P25929 | NPY-Y1 expressing cells, potentiator/agonist activation; in the data active = activation above about 33%, passing the limit was not always enough;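 note: cells stimulated with NPY at EC10 then isoproterenol at EC100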
NPY-Y2 PAM-ag = potentiates or activates human NPY-Y2 receptor | cells expressing NPY-Y2, potentiator/agonist read-out | 220,000 tested, 0.45% active | activation, % at 3.6 µM; in the data active = activation above about 27%;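 note: cells stimulated with NPY near EC25 plus isoproterenol at EC100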
S1P4 ag = activates the human S1P4 receptor; S1P4-expressing cell line, agonist reporter assay; activation, % at 4.98 µM; AID 1509; 220,000 tested, 0.35% active; in the data active = activation above about 11%
NPY-Y1 antag = blocks the human neuropeptide Y Y1 receptor; P25929; HEK293-CNG Y1 cells, membrane potential fluorescence; NPY at EC95, then isoproterenol; inhibition, % at 3.6 µM; 200,000 tested, 1% active; AID 1040;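 active = inhibition above the campaign mean inhibition of all tested compounds plus 3 SD, cut at about 20% in these data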
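Assay system: HEK293 cells with Y1 receptor plus CNG channel | Probe or stimulus: NPY (25 nM), isoproterenol (1 µM), Ro 20-1724 (25 µM) | Timing: Compound incubation 1 h at room temperature, readout 45 min post-stimulation | Measured by: Membrane-potential fluorescent dye readout | Benchmarks: High control isoproterenol alone, low control NPY with isoproterenol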
NPY Y2 blocker = antagonists of human neuropeptide Y receptor Y2; NPY-Y2 expressing cells, antagonist mode; 140,000 tested, 0.99% active; AID 793; P49146; inhibition, % at 2.7 µM; in the data active = inhibition above about 17%
NPY1 antag ctr = antagonizes human NPY-Y1, counter-screen to NPY-Y2 antagonists. shares compounds with NPY Y2 blocker. AID 1256. cell-based NPY-Y1 antagonism counterscreen. inhibition, % at 3.6 µM. 710 tested, 19% active; in the data active = inhibition above about 20%;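 note: cells challenged with NPY then isoproterenol with cAMP sensed through a CNG channel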
NPY-Y2 ant conf = confirmation of human neuropeptide Y receptor Y2 antagonists; shares compounds with NPY Y2 blocker; HEK293 NPY-Y2 CNG channel, membrane potential fluorescence; inhibition, % at 2.8 µM; 710 tested, 32% active;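 active = mean inhibition of triplicate wells above the hit cutoff set in the primary screen, cut at about 17% in these data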
Hits are given with their value; i = inactive; nt = no result given. Most compounds without a hit are left out; they make up all but 2.4% or so of the library.

SMILES	S1P4 antagonist	NPY-Y1 PAM-ag	NPY-Y2 PAM-ag	S1P4 ag	NPY-Y1 antag	NPY Y2 blocker	NPY1 antag ctr	NPY-Y2 ant conf
CC(NC(=O)COc1ccccc1F)C1CC2CCC1C2 (configuration not stated)	i	i	i	i	i	nt	nt	nt
CCCCCCCCCS(=O)(=O)N/N=C/c1cccc([N+](=O)[O-])c1	i	i	i	i	i	24	i	21
O=C(CN1CCN(c2cccc(C(F)(F)F)c2)CC1)Nc1cccc(C(F)(F)F)c1	i	i	i	i	i	17	24	22
CCOC(=O)/C(N=Nc1ccc(Cl)cc1)=C(/O)c1ccc([N+](=O)[O-])cc1	i	i	i	i	i	17	i	i
Nc1nonc1-c1nc2ccccc2n1Cc1ccc(Cl)cc1	i	i	i	i	i	28	28	27
CCCCc1nc2ccccc2c(N)c1CCC (tested in a mixture with another compound)	i	i	i	i	i	18	i	i
CCCCn1c(=N)n(CCOc2ccc(C)cc2)c2ccccc21	i	i	i	i	i	20	i	i
S=C(Nc1ccc(Br)cc1Cl)NN1CCOCC1	i	i	i	i	i	nt	nt	nt
N#Cc1nc(COc2ccc(Cl)cc2Cl)oc1N1CCN(c2ccccc2)CC1	i	i	i	i	i	17	29	21
Cc1nc2ccccc2c(=O)n1NC(=O)/C=C/c1ccc(Br)cc1	i	i	i	i	i	18	i	i
Cc1ccc(CSc2nnc(-c3cccc(S(=O)(=O)N4CCOCC4)c3)n2CC(C)C)cc1	i	i	i	i	i	18	i	i
COc1cc2cc(CN(Cc3cccs3)C(=S)Nc3ccccc3)c(=O)[nH]c2cc1OC	i	i	i	i	i	i	nt	nt
Cc1ccc(-c2cc(C(=O)Nc3ccc4c(c3)OCCO4)c3ccccc3n2)cc1	i	i	i	i	i	27	i	39
COc1cccc2sc(N(CCCN(C)C)C(=O)c3sc4ccccc4c3Cl)nc12	i	i	i	i	i	27	i	i
COc1cc(CC(=O)OCC(=O)NCC(C)C)cc(OC)c1OC	i	i	i	i	i	nt	nt	nt
CCCn1c(=N)n(CC(O)c2ccco2)c2ccccc21 (configuration not stated)	i	i	i	i	i	i	nt	nt
COc1ccc(CCNC(=O)c2sc3ccccc3c2Cl)cc1OC	i	i	i	i	i	26	i	i
CCOc1ccc(S(=O)(=O)NCc2ccccc2Cl)cc1C(N)=O	i	i	i	i	i	nt	nt	nt
Cc1cccc(N2CCN(CC(=O)Nc3ccccc3[N+](=O)[O-])CC2)c1C	i	i	i	i	i	38	i	i
CCN(CC)C(=O)CSc1nc(-c2ccc(C)cc2)nc2c1COC(C)(C)C2	i	i	i	i	i	20	i	i
COc1ccc(Cn2c(-c3ccc(OC)cc3)nc3ccccc32)cc1	i	i	i	i	i	21	i	i
Cc1cc(C)n(-c2nc(Nc3ccccc3C(F)(F)F)nc(-n3nc(C)cc3C)n2)n1	i	i	i	i	i	19	i	i
O=C(O)c1cccc(-c2ccc(/C=N/Nc3ccc([N+](=O)[O-])cc3)o2)c1	i	i	i	i	nt	nt	nt	nt
O=C(NC1CCCCCC1)c1ccc(S(=O)(=O)NCc2ccco2)cc1	i	i	i	i	i	21	i	i
Cc1cc(N2CCCC(C(=O)Nc3cccc(Cl)c3)C2)n2ncnc2n1 (configuration not stated)	i	i	i	i	i	nt	nt	nt
SMILES	S1P4 antagonist	NPY-Y1 PAM-ag	NPY-Y2 PAM-ag	S1P4 ag	NPY-Y1 antag	NPY Y2 blocker	NPY1 antag ctr	NPY-Y2 ant conf
CCOC(=O)N/N=C\C=C\c1ccc2c(c1)OCO2	i	i	i	i	i	i	nt	nt
CCCCOc1ccccc1NC(=O)Cn1c(-c2nonc2N)nc2ccccc21	i	i	i	i	i	51	50	93
COc1ccc(CNC(=O)CCn2c(=O)oc3ccccc32)c(OC)c1	i	i	i	i	i	nt	nt	nt
O=C(NNc1nc(=O)c2cccnc2s1)c1ccccc1O	i	i	i	i	i	nt	nt	nt
O=C(CN1CCOCC1)NNC(=S)Nc1ccc(Cl)cc1	i	i	i	i	i	nt	nt	nt
Cc1ccc(/C=N/NC(=O)c2ccccc2OCc2cccc(Br)c2)o1	i	i	i	i	i	nt	nt	nt
Cc1cccc(C)c1NC(=S)N(CCCN1CCCCC1)Cc1ccco1	i	i	i	i	i	nt	nt	nt
Cc1ccc(C(=O)Nc2ccnc(-c3cccnc3)n2)cc1	i	i	i	i	i	nt	nt	nt
CCC(=O)Nc1c(C#N)c2nc3ccccc3nc2n1C1CCCCC1	i	i	i	i	i	i	nt	nt
Cc1ccc(C(c2c(C)n(C)n(-c3ccccc3)c2=O)c2c(C)n(C)n(-c3ccccc3)c2=O)s1	i	i	i	i	i	nt	nt	nt
COC(=O)c1ccc(C(C(=O)NC2CCCCC2)N(CCc2ccccc2)C(=O)Cc2cccs2)cc1 (configuration not stated)	i	i	i	i	i	i	nt	nt
O=C(/C=C/c1ccc(Br)cc1)N1CCN(c2cccc(C(F)(F)F)c2)CC1	i	i	i	i	i	19	24	25
O=C(O)c1cc(Cl)c2ccccc2c1O	i	i	i	i	i	20	21	i
CCCCOCCCNC1=NCCCCC1	i	i	i	i	i	i	nt	nt
COc1ccc(COc2cc(-c3cccc(OC)c3)nc3ccc(NC(=O)c4ccc(C)cc4)cc23)cc1	i	i	i	i	i	i	nt	nt
O=C(COC(=O)COc1ccccc1)Nc1ccc(S(=O)(=O)N2CCOCC2)cc1	i	i	i	i	i	nt	nt	nt
CCCOC(=O)COC(=O)c1ccccc1NC(=O)c1ccccc1	i	i	i	i	i	23	i	i
O=C(CSc1nnc(-c2cccs2)o1)c1cccs1	i	i	i	i	i	i	nt	nt
CCc1nnc(N2C(=N)SCC2=O)s1	i	i	i	i	i	nt	nt	nt
Cc1cccc(-n2ccnc2SCC(=O)N2CCCc3ccccc32)c1C	i	i	i	i	i	21	i	47
CCOC(=O)CCCCC(=O)c1[nH]c(=O)[nH]c1CSc1nnc2c3ccccc3n(C(C)C)c2n1	i	i	i	i	i	32	i	45
O=C(C1CCN(Cc2ccc(Cl)cc2)CC1)N1CCN(C(c2ccccc2)c2ccccc2)CC1	i	i	i	i	i	20	i	32
O=C(COC(=O)CCc1nc2ccccc2s1)NCc1ccco1	i	i	i	i	i	nt	nt	nt
CC(C)COP(=O)(OCC(C)C)C(Nc1ccccc1)c1ccc2c(c1)OCO2 (configuration not stated)	i	i	i	i	i	20	i	i
